Bioassay records deposited in PubChem BioAssay by several laboratories.
Beta cell apopt = blocks beta cell apoptosis. INS-1E cytokine-induced death, ATP luminescence, 48 h; percent of positive-control rescue, neutral wells zero. protection from apoptosis, % (no concentration beside the values). hit rate 0.8% among 300,000. AID 435005;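 active = Every replicate reaches about 75%, or at least half do and their mean reaches it too, limit read from the data; inconclusive = At least half of replicates reach the limit but their mean does not; inactive = Under half of replicates reach the limit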;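 also: higher means more ATP so stronger rescue from cytokine killing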
Mdm2 MdmX PPI = inhibitors of human Mdm2/MdmX interaction | hit rate 3% among 330,000 | inhibition, % at 8 µM | SaOS-2 split-luciferase Mdm2/MdmX complementation, luminescence | O15151+Q00987;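 active = inhibition of at least 50% at 8 µM in the primary screen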
Target sequence (O15151 whole entry, looked up): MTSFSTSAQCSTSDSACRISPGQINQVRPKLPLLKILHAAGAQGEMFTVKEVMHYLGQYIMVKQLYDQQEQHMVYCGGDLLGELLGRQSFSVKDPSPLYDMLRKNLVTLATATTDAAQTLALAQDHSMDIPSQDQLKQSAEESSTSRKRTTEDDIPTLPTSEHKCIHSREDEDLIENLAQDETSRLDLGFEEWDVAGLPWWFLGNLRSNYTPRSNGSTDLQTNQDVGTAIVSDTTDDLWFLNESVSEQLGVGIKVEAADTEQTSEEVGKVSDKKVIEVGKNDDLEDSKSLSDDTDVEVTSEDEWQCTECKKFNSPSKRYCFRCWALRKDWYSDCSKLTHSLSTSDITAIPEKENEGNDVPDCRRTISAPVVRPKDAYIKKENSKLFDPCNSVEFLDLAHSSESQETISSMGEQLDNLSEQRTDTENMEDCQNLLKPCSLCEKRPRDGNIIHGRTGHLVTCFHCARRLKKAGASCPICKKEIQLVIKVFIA
Target sequence (Q00987 whole entry, looked up): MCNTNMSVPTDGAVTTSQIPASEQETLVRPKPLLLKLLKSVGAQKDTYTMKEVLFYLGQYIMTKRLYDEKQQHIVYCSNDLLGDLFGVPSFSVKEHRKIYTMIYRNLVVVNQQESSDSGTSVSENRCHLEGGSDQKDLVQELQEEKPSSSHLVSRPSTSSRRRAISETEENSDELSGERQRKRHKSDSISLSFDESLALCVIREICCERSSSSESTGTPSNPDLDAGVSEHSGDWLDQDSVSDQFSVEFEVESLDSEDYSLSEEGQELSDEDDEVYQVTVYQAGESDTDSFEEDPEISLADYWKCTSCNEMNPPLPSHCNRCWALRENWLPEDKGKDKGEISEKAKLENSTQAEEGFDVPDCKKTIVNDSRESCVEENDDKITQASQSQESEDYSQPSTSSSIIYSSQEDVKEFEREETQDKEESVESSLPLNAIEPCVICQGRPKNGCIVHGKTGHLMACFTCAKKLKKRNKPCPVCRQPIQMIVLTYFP
T cruzi repl = blocks replication of Trypanosoma cruzi | T. cruzi beta-gal in NIH3T3, luminescence, 90 h | inhibition, % (concentration not given with the values) | hit rate 1.4% among 300,000 | AID 1885;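 active = mean inhibition across valid replicates above about 55%, limit read from the data; inconclusive = mean below that limit but half or more replicates reach it; inactive = mean below it, under half of replicates reach it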;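 also: signal also drops with host cell toxicity which is not excluded here; higher percent means less beta-gal luminescence so fewer parasites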
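Test system: β-gal T. cruzi (Tulahuen C4) inside NIH/3T3 cells / Quantity: 5,000 cells/well / Measured by: luminescence from GalScreen with 0.05% NP40, read after 60 min / Medium: DMEM plus 2% FBS / Measure: parasite load inhibition, % / Reagent: Tulahuen C4 trypomastigotes, 5000/well / Schedule: co-culture of at least 90 h after 3 h attachment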
SKKanGAS inh = blocks kanamycin growth of S. pyogenes SKKanGAS strain | BacTiter-Glo, 6 h | inhibition, % at 7.5 µM | hit rate 1.3% among 300,000;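 active = mean replicate score, as percent of positive control median, at least 50; inconclusive = mean below 50 but one replicate at or above 50; inactive = mean and every replicate below 50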;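 also: strain carries kanamycin resistance gene driven by streptokinase promoter and grows in 40 µg/ml kanamycin; loss of luminescence reflects streptokinase promoter inhibition or plain growth inhibition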
CSC inhib = cancer stem cell inhibition; cancer stem cell-like cells viability, luminescence; inhibition, % at 7.5 µM; hit rate 1.1% among 300,000; AID 2717; in the data active = inhibition above about 75%; inconclusive = no clear call, values can overlap the other calls; tested in HMLE shEcad cells
Lmaj promast = Leishmania major promastigote growth inhibition. Leishmania major promastigotes, resazurin fluorescence viability. AID 1063. hit rate 9% among 200,000. inhibition, % at 10 µM; in the data active = inhibition above about 50%;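 also: promastigotes grown with compound for 44 hours at 28 °C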
Mdm2 MdmX conf = confirmation of human Mdm2/MdmX interaction inhibitors; shares compounds with Mdm2 MdmX PPI; Mdm2-MdmX binding, luminescent assay; inhibition, % at 8 µM; hit rate 55% among 10,000; AID 489028; in the data active = inhibition above about 40%
Full FLuc ctr = counter-screen for Mdm2/MdmX inhibitors: full-length luciferase. hit rate 77% among 6,200. inhibition, % at 8 µM. AID 504607. shares compounds with Mdm2 MdmX PPI. SaOS-2 full-length luciferase counterscreen, luminescence;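 active = mean inhibition at 8 µM reaching about 37%, which flags the compound as non-specific, limit read from the data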;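 also: p53-null SaOS-2 cells with luciferase driven by a doxycycline-inducible promoter; compound on cells about two nights before reading with doxycycline added after day one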
A number is an active result; . = inactive; ? = inconclusive; / = no result given. In the library only some 9.4% were active in any assay of this set; here they are far more common.

SMILES | Beta cell apopt | Mdm2 MdmX PPI | T cruzi repl | SKKanGAS inh | CSC inhib | Lmaj promast | Mdm2 MdmX conf | Full FLuc ctr
Cn1c(CCN2CCCCC2)nc2cc(NC(=O)COc3ccc(Cl)cc3)ccc21 | . | . | . | . | . | / | / | /
COc1ccc(NC(=O)CCC(=O)Nc2nnc(C3CCCCC3)s2)c(OC)c1 | . | . | . | . | . | / | / | /
COc1ccc(/C=C2/SC(=S)N(CCCC(=O)Nc3cccc(O)c3)C2=O)cc1 | . | 83 | . | . | / | / | 43 | .
CCN(CC)C(=O)c1ccc(-c2nnc(OC)c3ccccc23)cc1 | . | . | . | . | . | / | / | /
CCN(CC(=O)Nc1ccc(NC(C)=O)cc1)C(=O)c1cc(CN2C(=O)c3ccccc3C2=O)ccc1OC | . | . | . | . | . | / | / | /
Cc1ccc(C(=O)COC(=O)[C@@H](NC(=O)c2ccco2)C(C)C)s1 | . | . | / | / | . | / | / | /
O=C(NCc1cccs1)Nc1cccc(Cl)c1 | . | . | . | . | . | . | / | /
CCOC(=O)c1c(CSc2nc(C)cc(C)c2C#N)n(C)c2cc(Br)c(OC(C)=O)cc12 | 111.1 | 71.8 | . | . | . | 96.0 | . | /
O=C(NCCc1ccccc1)c1ccc2c(c1)OCO2 | . | 66 | . | . | . | / | 57 | 52
CCOc1ccc(N/C(SCc2cccc([N+](=O)[O-])c2)=C(/C#N)C(N)=O)cc1 | . | . | . | . | . | . | / | /
O=C(Cc1ccccc1)Nc1ccc(-c2nnc(-c3ccco3)o2)cc1 | . | . | . | . | . | . | / | /
O=C(O)c1cc2ccccc2cc1Nc1ccccc1 | . | . | . | . | . | / | / | /
COc1ccc(C(O)(CC(C)C)C(CN2CCOCC2)c2ccccc2)cc1 (stereo not given) | . | 77 | . | . | . | / | 77 | .
CC(NC(=O)CN(c1cccc(C(F)(F)F)c1)S(=O)(=O)c1ccc(Cl)c([N+](=O)[O-])c1)c1ccccc1 (stereo not given) | . | 82 | . | . | 98 | 50 | 55 | .
NC(=O)C1CCN(C(=O)CN2C(=O)c3ccccc3S2(=O)=O)CC1 | . | . | . | . | . | . | / | /
O=S(=O)(NC1CC1)c1ccccc1 | / | . | . | . | . | / | / | /
Oc1cccc(-c2nc3c4c(ncn3n2)-c2ccccc2CC42CCCC2)c1 | . | 58.3 | . | 106.1 | 111.4 | . | . | /
COc1cc(NS(=O)(=O)c2c(C)oc3c(F)c(F)c(F)c(F)c23)cc(OC)c1OC | . | . | . | . | . | / | / | /
COc1cccc(CNc2ncc(C(=O)Nc3cc(OC)c(OC)c(OC)c3)c(C)n2)c1 | . | 54.7 | . | . | . | / | 57.4 | 47.6
CCCN1CCN(c2nc(-c3cccs3)nc3ccccc23)CC1 | . | . | . | . | . | . | / | /
COc1ccc(C(=O)c2ccc(N(C)C)cc2)c(OC)c1 | . | 62 | . | . | . | . | 48 | 37
COC(=O)c1[nH]c2ccc(Br)cc2c1NC(=O)CN1CCCc2ccccc21 | . | 53 | . | . | . | . | . | /
CO/N=C/C(=N\Nc1ccc(C)cc1)C(=O)c1ccc(OC)cc1 | . | 55 | . | . | . | . | 58 | 65
COc1cccc(C(N)=O)c1OC(=O)Cc1ccccc1F | . | . | . | . | . | / | / | /
CCN(c1ccccc1)S(=O)(=O)c1ccc(Cl)c(NC(=O)CN2CCCCCC2)c1 | 104 | 69 | 60 | . | ? | / | . | /
SMILES | Beta cell apopt | Mdm2 MdmX PPI | T cruzi repl | SKKanGAS inh | CSC inhib | Lmaj promast | Mdm2 MdmX conf | Full FLuc ctr
O=C(COc1cc(O)c2c(=O)cc(-c3ccccc3)oc2c1)c1ccccc1 | . | . | . | . | . | . | / | /
CC(C)(C)NC(=O)CN(c1cccc([N+](=O)[O-])c1)S(=O)(=O)c1ccccc1 | / | . | . | . | . | . | / | /
Cn1cncc1C#Cc1c(C=O)[nH]c2ccccc12 | . | 71 | / | / | . | / | 42 | 66
Cc1cc(C)cc(NC(=O)/C(C#N)=C/c2cn(CC(=O)NCc3ccco3)c3ccccc23)c1 | 101 | 95 | . | . | . | . | . | /
COc1cccc(CC(=O)Nc2cc(S(=O)(=O)N3CCOCC3)ccc2N2CCN(C)CC2)c1 | . | . | / | / | / | / | / | /
Cc1cccc(NC(=O)c2nc[nH]c2C(=O)NC2CCN(C(=O)OC(C)(C)C)CC2)c1 | . | 54.7 | / | / | ? | / | . | /
Cc1ccc(S(=O)(=O)N(C)C)cc1NC(=O)c1cccnc1Oc1ccccc1 | . | . | . | . | . | / | / | /
Cc1cc(SCc2ccc(Cl)cc2Cl)nc(=O)[nH]1 | . | 53 | . | . | . | / | . | /
CC(=O)N(C(C)=O)c1ccc2nc(C)[nH]c(=O)c2c1 | . | . | . | . | . | . | / | /
CC(/C=C1\SC(=S)N(CC(=O)O)C1=O)=C\c1ccccc1 | . | . | . | . | . | / | / | /
CCO[C@@H]1OC(C(=O)NCc2nc3ccccc3[nH]2)=C[C@H](C2CC2)[C@H]1CCCO | . | . | . | . | . | . | / | /
CNC[C@H](CC1CCCCC1)NC[C@H](Cc1ccccc1)NCCC12CC3CC(CC(C3)C1)C2 | 114 | 100 | . | 98 | . | / | 100 | 52
COc1ccc2c(c1)c(CC(=O)Nc1nnc(C3CC3)s1)c(C)n2C(=O)c1ccc(Cl)cc1 | . | 83 | 57 | . | / | / | 80 | 65
Cc1ncc(CO)c2c1Oc1nc(-c3ccccc3)nc(SCC(=O)N3CCCCC3)c1C2 | . | 63 | . | . | . | / | . | 53
O=C(Nc1cc(Cl)cc(Cl)c1)Nc1cnccn1 | . | 75 | . | ? | . | / | . | /
O=C(CN1CCN(S(=O)(=O)c2ccccc2)CC1)N1CCc2ccccc21 | . | . | / | / | . | / | / | /
C/C(=N\NC(=O)CNC(=O)C(c1ccccc1)c1ccccc1)c1ccc(C(C)(C)C)cc1 | . | 55 | . | . | . | . | . | /
N#Cc1cccc(C(c2nnnn2C2CCCC2)N2CCCCCC2)c1 (stereo not given) | . | . | . | . | . | . | / | /
Cc1ccc(C(=O)c2cc([N+](=O)[O-])ccc2N2CCN(C)CC2)cc1 | . | 50 | . | . | . | . | 60 | 55
CCn1cc([N+](=O)[O-])c(C(=O)N2N=C(c3cccc4ccccc34)CC2c2ccccc2O)n1 (stereo not given) | . | 52 | . | . | . | 74 | 41 | 75
Cc1cccc(CCNC(=O)c2cc(S(=O)(=O)N3CCCCC3)c[nH]2)c1 | . | . | . | . | . | / | / | /
O=C(COC(=O)c1ccc([N+](=O)[O-])s1)NCCc1ccccc1 | . | . | / | / | / | / | / | /
CCCc1nc2oc3c(NCCCN(C)C)ncnc3c2c2c1CCCC2 | . | 100 | . | . | . | / | 85 | 52
COC(=O)c1c(C)nc2nonc2c1N | . | . | / | . | . | . | / | /
